Data reported in ChEMBL document CHEMBL1123146, “Design, synthesis, and evaluation of omega-iodovinyl- and omega-iodoalkyl-substituted methyl-branched long-chain fatty acids” (J Med Chem, 1985).

What was measured:
Rattus norvegicus [1] = test: Concentration was measured in kidney tissue of unfasted Fischer 344 rats administered intravenously after 60 minute (radiolabeled with [125I]-; assay type: ADME, organism-based; conditions: in vivo, iv, 1 h
How it was run: (§1)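 Female Fischer 344 rats, 10-12 weeks old, 170-200 g, with food and water ad libitum. The 125I-fatty acid was taken up in ethanol, added dropwise to stirred 6% BSA at ~40 °C (final ethanol 10%), filtered, and given as 0.5 mL via lateral tail vein under ether anesthesia. Rats were killed by cervical fracture; blood was taken by cardiac puncture. Organs were rinsed, blotted, weighed and gamma-counted against injectate standards to give %ID/g. Five rats per time point.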

Rattus norvegicus [2] = test: Concentration was measured in liver tissue f unfasted Fischer 344 rats administered intravenously after 30 minute (radiolabeled with [123I]-; assay type: ADME, organism-based; conditions: in vivo, iv, 0.5 h
Rattus norvegicus [3] = test: Concentration was measured in liver tissue f unfasted Fischer 344 rats administered intravenously after 30 minute (radiolabeled with [125I]-; assay type: ADME, organism-based; conditions: in vivo, iv, 0.5 h; how it was run: as §1
Rattus norvegicus [4] = test: Concentration was measured in lungs tissue of unfasted Fischer 344 rats administered intravenously after 30 minute (radiolabeled with [123I]-; assay type: ADME, organism-based, Lung; conditions: in vivo, iv, 0.5 h
Rattus norvegicus [5] = test: Concentration was measured in lungs tissue of unfasted Fischer 344 rats administered intravenously after 4 hr (radiolabeled with [123I]-; assay type: ADME, organism-based, Lung; conditions: in vivo, iv
Rattus norvegicus [6] = test: Concentration was measured in lungs tissue of unfasted Fischer 344 rats administered intravenously after 4 hr (radiolabeled with [125I]-; assay type: ADME, organism-based, Lung; conditions: in vivo, iv
Rattus norvegicus [7] = test: Concentration was measured in heart tissue of unfasted Fischer 344 rats administered intravenously after 30 minutes (radiolabeled with [125I]-; assay type: ADME, organism-based; conditions: in vivo, iv, 0.5 h; how it was run: as §1
Rattus norvegicus [8] = test: Concentration was measured in heart tissue of unfasted Fischer 344 rats administered intravenously after 30 minute (radiolabeled with [123I]-; assay type: ADME, organism-based; conditions: in vivo, iv, 0.5 h
Rattus norvegicus [9] = test: Concentration was measured in heart tissue of unfasted Fischer 344 rats administered intravenously after 4 hr (radiolabeled with [123I]-; assay type: ADME, organism-based; conditions: in vivo, iv
Rattus norvegicus [10] = test: Concentration was measured in heart tissue of unfasted Fischer 344 rats administered intravenously after 4 hr (radiolabeled with [125I]-; assay type: ADME, organism-based; conditions: in vivo, iv
Rattus norvegicus [11] = test: Concentration was measured in heart tissue of unfasted Fischer 344 rats administered intravenously after 5 minute (radiolabeled with [123I]-; assay type: ADME, organism-based; conditions: in vivo, iv, 5 min
Rattus norvegicus [12] = test: Concentration was measured in heart tissue of unfasted Fischer 344 rats administered intravenously after 60 minute (radiolabeled with [123I]-; assay type: ADME, organism-based; conditions: in vivo, iv, 1 h
Rattus norvegicus [13] = test: Concentration was measured in heart tissue of unfasted Fischer 344 rats administered intravenously after 60 minute (radiolabeled with [125I]-; assay type: ADME, organism-based; conditions: in vivo, iv, 1 h; how it was run: as §1
Rattus norvegicus [14] = test: Concentration was measured in kidney tissue of unfasted Fischer 344 rats administered intravenously after 4 hr (radiolabeled with [123I]-; assay type: ADME, organism-based; conditions: in vivo, iv
Rattus norvegicus [15] = test: Concentration was measured in kidney tissue of unfasted Fischer 344 rats administered intravenously after 5 minute (radiolabeled with [123I]-; assay type: ADME, organism-based; conditions: in vivo, iv, 5 min
Rattus norvegicus [16] = test: Concentration was measured in kidney tissue of unfasted Fischer 344 rats administered intravenously after 5 minute (radiolabeled with [125I]-; assay type: ADME, organism-based; conditions: in vivo, iv, 5 min; how it was run: as §1
Rattus norvegicus [17] = test: Concentration was measured in lungs tissue of unfasted Fischer 344 rats administered intravenously after 5 minute (radiolabeled with [123I]-; assay type: ADME, organism-based, Lung; conditions: in vivo, iv, 5 min
Rattus norvegicus [18] = test: Concentration was measured in lungs tissue of unfasted Fischer 344 rats administered intravenously after 5 minute (radiolabeled with [125I]-; assay type: ADME, organism-based, Lung; conditions: in vivo, iv, 5 min; how it was run: as §1
Rattus norvegicus [19] = test: Concentration was measured in lungs tissue of unfasted Fischer 344 rats administered intravenously after 60 minute (radiolabeled with [123I]-; assay type: ADME, organism-based, Lung; conditions: in vivo, iv, 1 h
Rattus norvegicus [20] = test: Concentration was measured in blood tissue of unfasted Fischer 344 rats administered intravenously after 30 minute (radiolabeled with [123I]-; assay type: ADME, organism-based; conditions: in vivo, iv, 0.5 h
Rattus norvegicus [21] = test: Concentration was measured in blood tissue of unfasted Fischer 344 rats administered intravenously after 4 hr (radiolabeled with [123I]-; assay type: ADME, organism-based; conditions: in vivo, iv
Rattus norvegicus [22] = test: Concentration was measured in blood tissue of unfasted Fischer 344 rats administered intravenously after 4 hr (radiolabeled with [125I]-; assay type: ADME, organism-based; conditions: in vivo, iv
Rattus norvegicus [23] = test: Concentration was measured in blood tissue of unfasted Fischer 344 rats administered intravenously after 60 minute (radiolabeled with [123I]-; assay type: ADME, organism-based; conditions: in vivo, iv, 1 h
Rattus norvegicus [24] = test: Concentration was measured in blood tissue of unfasted Fischer 344 rats administered intravenously after 60 minute (radiolabeled with [125I]-; assay type: ADME, organism-based; conditions: in vivo, iv, 1 h; how it was run: as §1
Rattus norvegicus [25] = test: Concentration was measured in blood tissue of unfasted Fischer 344 rats administered intravenously after 5 minute (radiolabeled with [123I]-; assay type: ADME, organism-based; conditions: in vivo, iv, 5 min
Rattus norvegicus [26] = test: Concentration was measured in blood tissue of unfasted Fischer 344 rats administered intravenously after 5 minute (radiolabeled with [125I]-; assay type: ADME, organism-based; conditions: in vivo, iv, 5 min; how it was run: as §1
Rattus norvegicus [27] = test: Concentration was measured in thyroid tissue of unfasted Fischer 344 rats administered intravenously after 30 minute (radiolabeled with [125I]-; assay type: ADME, organism-based, Thyroid gland; conditions: in vivo, iv, 0.5 h, in the assay text read “fasted” for “unfasted”
Rattus norvegicus [28] = test: Concentration was measured in thyroid tissue of unfasted Fischer 344 rats administered intravenously after 4 hr (radiolabeled with [125I]-; assay type: ADME, organism-based, Thyroid gland; conditions: in vivo, iv
Rattus norvegicus [29] = test: Concentration was measured in thyroid tissue of unfasted Fischer 344 rats administered intravenously after 5 minute (radiolabeled with [123I]-; assay type: ADME, organism-based, Thyroid gland; conditions: in vivo, iv, 5 min
Rattus norvegicus [30] = test: (§2) Concentration was measured in tissue of unfasted Fischer 344 rats administered intravenously after 60 minute (radiolabeled with [123I]-; assay type: ADME, organism-based; conditions: in vivo, iv, 1 h
Rattus norvegicus [31] = test: Concentration was measured in tissue of unfasted Fischer 344 rats administered intravenously after 60 minute (radiolabeled with [125I]-; assay type: ADME, organism-based; conditions: in vivo, iv, 1 h
How it was run: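 Female Fischer 344 rats, 10–12 weeks old (170–200 g), with food and water ad libitum, five per time point. The radioiodinated fatty acid was dissolved in ethanol, added to 6% BSA at ~40 °C (final 10% ethanol), filtered, and injected into a lateral tail vein (0.5 mL) under ether anesthesia. Blood was taken by cardiac puncture; organs were rinsed, blotted, weighed and gamma-counted against injectate standards. Output is % injected dose/g.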

Rattus norvegicus [32] = test: as §2; assay type: ADME, organism-based; conditions: in vivo, iv, 1 h; remark: listed apart in the source
Rattus norvegicus [33] = test: Concentration was measured in thyroid tissue of fasted Fischer 344 rats administered intravenously after 4 hr (radiolabeled with [123I]-; conditions: in vivo, iv
Rattus norvegicus [34] = test: Concentration was measured in thyroid tissue of fasted Fischer 344 rats administered intravenously after 30 minute (radiolabeled with [123I]-; conditions: in vivo, iv, 0.5 h
Rattus norvegicus [35] = test: Concentration was measured in mean heart/blood tissue of fasted Fischer 344 rats administered intravenously after 5 minute (radiolabeled with [123I]-; conditions: in vivo, iv, 5 min
Rattus norvegicus [36] = test: Concentration was measured in mean heart/blood tissue of fasted Fischer 344 rats administered intravenously after 5 minute (radiolabeled with [125I]-; conditions: in vivo, iv, 5 min
Rattus norvegicus [37] = test: Concentration was measured in mean heart/blood tissue of fasted Fischer 344 rats administered intravenously after 60 minute (radiolabeled with [123I]-; conditions: in vivo, iv, 1 h
Rattus norvegicus [38] = test: Concentration was measured in mean heart/blood tissue of fasted Fischer 344 rats administered intravenously after 60 minute (radiolabeled with [125I]-; conditions: in vivo, iv, 1 h
Rattus norvegicus [39] = test: Concentration was measured in mean heart/blood tissue of fasted Fischer 344 rats administered intravenously after 30 minute (radiolabeled with [123I]-; conditions: in vivo, iv, 0.5 h
Rattus norvegicus [40] = test: Concentration was measured in mean heart/blood tissue of fasted Fischer 344 rats administered intravenously after 30 minute (radiolabeled with [125I]-; conditions: in vivo, iv, 0.5 h

## CC(CCCCCCCCCCCCCC/C=C/I)CC(=O)O.O=C(O)CCCCCCCCCCCCCCCC/C=C/I (stereo not given)
Rattus norvegicus [1]
  Distribution: 1.3%
Rattus norvegicus [2]
  Distribution: 3.49%
Rattus norvegicus [3]
  Distribution: 4.53%
Rattus norvegicus [4]
  Distribution: 1.32%
Rattus norvegicus [5]
  Distribution: 1.23%
Rattus norvegicus [6]
  Distribution: 0.81%
Rattus norvegicus [7]
  Distribution: 3.32%
Rattus norvegicus [8]
  Distribution: 1.19%
Rattus norvegicus [9]
  Distribution: 0.59%
Rattus norvegicus [10]
  Distribution: 1.38%
Rattus norvegicus [11]
  Distribution: 3.52%
Rattus norvegicus [12]
  Distribution: 0.78%
Rattus norvegicus [13]
  Distribution: 2.56%
Rattus norvegicus [14]
  Distribution: 0.95%
Rattus norvegicus [15]
  Distribution: 1.12%
Rattus norvegicus [16]
  Distribution: 1.06%
Rattus norvegicus [17]
  Distribution: 1.54%
Rattus norvegicus [18]
  Distribution: 1.36%
Rattus norvegicus [19]
  Distribution: 1.21%
Rattus norvegicus [20]
  Distribution: 0.74%
Rattus norvegicus [21]
  Distribution: 0.61%
Rattus norvegicus [22]
  Distribution: 0.53%
Rattus norvegicus [23]
  Distribution: 0.64%
Rattus norvegicus [24]
  Distribution: 0.63%
Rattus norvegicus [25]
  Distribution: 0.74%
Rattus norvegicus [26]
  Distribution: 0.91%
Rattus norvegicus [27]
  Distribution: 48.5%
Rattus norvegicus [28]
  Distribution: 364%
Rattus norvegicus [29]
  Distribution: 22.5%
Rattus norvegicus [30]
  Distribution: 2.62%
Rattus norvegicus [31]
  Distribution: 2.94%
Rattus norvegicus [32]
  Distribution: 102%
Rattus norvegicus [33]
  Distribution: 392%
Rattus norvegicus [34]
  Distribution: 65.3%
Rattus norvegicus [35]
  Distribution: 4.8%
Rattus norvegicus [36]
  Distribution: 5.4%
Rattus norvegicus [37]
  Distribution: 1.2%
Rattus norvegicus [38]
  Distribution: 4.1%
Rattus norvegicus [39]
  Distribution: 1.6%
Rattus norvegicus [40]
  Distribution: 4.3%
